Screens as filed in PubChem BioAssay.
CHRM4 antagonist: antagonists of human muscarinic M4 receptor (CHRM4); AID 624125; P08173; inhibition, % at 3 µM; 360,000 compounds, 0.73% hits; CHO-hM4 cells, ACh EC80, Fluo-8 calcium fluorescence;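 active means inhibition above its plate's cutoff, the mean inhibition of sample wells plus 3 SD, cut at about 27% in these data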;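 further: 0% = acetylcholine EC80 with DMSO and 100% = DMSO without agonist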
CHRM4 PAM: CHRM4 positive allosteric modulation. 360,000 compounds, 0.4% hits. AID 624126. activation, % at 3 µM. P08173. CHO-K1 hM4/Gqi5, Fluo-8 calcium fluorescence, ACh EC20; 0% = ACh EC20, 100% = maximal ACh;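 active means activation above its plate's cutoff, the mean activation of sample wells plus 3 SD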
TAAR1 antag: human TAAR1 antagonism; inhibition, % at 3 µM; Q96RJ0; 360,000 compounds, 1.5% hits; AID 624466; CHO RD-HGA16 TAAR1, Fluo-8 calcium fluorescence, antagonist;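 active means inhibition above a per-plate cutoff, the mean inhibition of test compounds on that plate plus 3 SD, cut at about 49% in these data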;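 further: 0% = DMSO plus EC80 beta-PEA response and 100% = DMSO alone without agonist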
Target sequence (Q96RJ0 whole entry, looked up): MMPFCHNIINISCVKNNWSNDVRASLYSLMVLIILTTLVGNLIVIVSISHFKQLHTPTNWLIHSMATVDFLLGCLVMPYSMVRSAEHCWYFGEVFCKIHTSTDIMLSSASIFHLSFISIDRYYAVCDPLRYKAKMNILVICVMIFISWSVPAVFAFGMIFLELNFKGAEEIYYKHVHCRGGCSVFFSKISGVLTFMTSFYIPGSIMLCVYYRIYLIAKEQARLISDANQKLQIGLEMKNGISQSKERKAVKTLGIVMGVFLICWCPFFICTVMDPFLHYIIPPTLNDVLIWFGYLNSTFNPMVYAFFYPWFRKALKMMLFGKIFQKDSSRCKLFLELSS
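System: RD-HGA16 CHO cells with stable hTAAR1 and Gα16 | Probe or stimulus: EC80 β-phenethylamine stimulus | Dosing: 3 µM, single point | Times: Dye loading 75 min at 37 °C, then 30 min room temperature | Measured by: Fluo-8 calcium-sensitive fluorescence | Read-out basis: % inhibition of agonist calcium response | Replicates: n of 1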
TAAR1 agonist: agonists of human TAAR1; 360,000 compounds, 0.99% hits; activation, % at 3 µM; Q96RJ0; CHO RD-HGA16 TAAR1, Fluo-8 calcium fluorescence; vehicle wells 0%, saturating PEA agonist 100%; AID 624467;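 active means activation above the mean activation of all test compounds in the run plus 3 SD, cut at about 38% in these data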
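Assay system: CHO-derived RD-HGA16 cells with stable Gα16 and human TAAR1; timing: 17-24 h seeding, 75 min 37 °C dye, 30 min RT; read-out: % activation from peak over basal fluorescence ratio, DMSO-to-PEA scaled; measured by: kinetic Fluo-8 calcium fluorescence; benchmarks: low control DMSO, high control PEA (EC100); doses: 3 µM single concentration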
CHRM4 agonist: agonists of human muscarinic M4 receptor (CHRM4); CHO-K1 hM4/Gqi5, Fluo-8 calcium fluorescence; vehicle 0%, full acetylcholine response 100%; activation, % at 3 µM; P08173; 360,000 compounds, 0.14% hits;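 active means activation above the run mean over all test wells plus 3 SD, cut at about 32% in these data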;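 further: peak over basal fluorescence ratio per well then scaled between controls; 0% = DMSO wells and 100% = acetylcholine at EC100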
The depositor's hits bear a star; / = no result given. This is a sample that favours compounds with a hit; in the whole collection about 3% have one here.

SMILES	CHRM4 antagonist	CHRM4 PAM	TAAR1 antag	TAAR1 agonist	CHRM4 agonist
CCOC(=O)N1CCN(CC(=O)Nc2ccc([N+](=O)[O-])cc2C(=O)Nc2ccccc2F)CC1	10	-11	56*	14	13
O=C(NC1CCSc2ccccc21)c1cccc(OC(F)F)c1 (configuration not stated)	-9	1	6	-1	2
COC(CN(C)C(=O)c1ccc(CS(=O)(=O)c2ccccc2C)o1)OC	1	5	-8	7	2
Cc1nc2ccccc2n1CC(O)COc1ccc(Br)cc1 (configuration not stated)	4	-7	5	6	11
C=CCN1C(=O)c2n[nH]c(COC)c2C1c1ccc(C)cc1 (configuration not stated)	/	/	-23	0	/
Cc1ccc(CNCc2cc(Cl)ccc2O)cc1	3	2	8	38*	9
O=C(/C=C/c1ccccc1)CC(O)(c1ccccc1)C(F)(F)F (configuration not stated)	31*	-27	7	-2	-2
CC(C)[C@H](NC(=O)c1cccs1)C(=O)N1CCC[C@H]1C(=O)NCc1ccccc1	/	/	-9	1	/
CC1(CCc2ccc3c(c2)OCO3)NC(=O)c2ccccc2N1 (configuration not stated)	1	-4	2	2	1
COc1ccc(C2CC(c3ccccc3)=NN2C(=O)COC(=O)c2ccc(Cl)nc2)cc1 (configuration not stated)	-2	5	13	1	2
CCn1ccnc1CN(C)C(=O)c1ccc(OC2CCN(CCc3ccccc3)CC2)cc1	43*	-12	12	0	1
O=C(CSc1nnc(Cc2csc(Nc3cccc(Cl)c3)n2)o1)N1CCc2ccccc21	2	-10	51*	1	11
COc1ccc(-c2nc(CSCC(=O)N3CCC(C(N)=O)CC3)c(C)o2)cc1OC	-1	-2	9	0	-1
COc1cc(CC(=O)OCC(=O)Nc2sccc2C(N)=O)cc(OC)c1OC	9	-16	63*	21	24
COc1ccc(Nc2ncc(C(=O)N3CCC(C(N)=O)CC3)c3ccccc23)cc1	5	-6	-4	2	0
COCCNC(=S)N1C[C@H]2CON(C)[C@H]2C[C@H]1c1ccccc1Br	/	/	-25	2	/
O=C(CCc1ccccc1)NC1(Cc2ccccc2)CCN(CCCc2ccccc2)C1=O (configuration not stated)	12	-2	55*	7	14
Cc1cccc(C)c1NC(=O)CN1CCN(C(=O)CN2C(=O)NC3(CCCCC3C)C2=O)CC1 (configuration not stated)	-11	23*	-11	0	1
Cc1cc(Nc2cc(F)c(F)c(F)c2)cc(=O)n1-c1cc(F)c(F)c(F)c1	/	/	-13	1	/
CCCCCCCCCCCCCCCC[N+](C)(C)CCl	35*	-10	63*	1	2
CC(=O)Nc1cccc(OC(=O)N2CCOCC2)c1	-4	27*	-2	20	1
Cc1ccc(C)c(OCC(=O)Nc2cc(C)on2)c1	-12	3	-12	0	1
CCN(c1ccccc1)S(=O)(=O)c1ccc(OC)c(NC(=O)CNCCc2ccccc2)c1	11	-27	55*	31	14
O=C(NNc1ccc([N+](=O)[O-])cc1)Nc1ccccc1	7	-3	3	1	1
Nc1ccn([C@@H]2O[C@H](C(=O)N[C@H](Cc3ccccc3)C(=O)N3CCN(C(=O)N4CCOCC4)CC3)[C@@H](O)[C@H]2O)c(=O)n1	/	/	-2	0	/
SMILES	CHRM4 antagonist	CHRM4 PAM	TAAR1 antag	TAAR1 agonist	CHRM4 agonist
NC(=Nc1ccc(Cl)cc1)c1ccccc1	8	-14	17	43*	12
CCc1ccc(-c2cc(C)no2)cc1S(=O)(=O)NCCN1CCC(C)CC1	4	-6	-22	0	1
COc1ccc(NC(=S)NCCc2ccccc2)c(C)c1	5	1	-8	0	0
CCCCCCCCCCCCCCCC[N+](C)(C)CC	52*	-18	79*	32	1
Cc1cc(/C=C\c2ccc3cc(N(C)C)ccc3[n+]2C)c(C)n1-c1ccccc1	45*	-19	/	/	20
COC(=O)C1=C(C)N(Cc2ccccc2C(F)(F)F)C(=NCc2ccc(C(F)(F)F)cc2)NC1CCc1ccccc1 (configuration not stated)	/	/	-9	1	/
COc1ccc(CNC(=O)Cn2nc(Cc3cccnc3)c3ccccc3c2=O)cc1	-5	0	-24	2	2
C/C(CS(=O)(=O)c1ccc(Cl)cc1)=N/NC(N)=S	-11	20*	-4	3	1
